Calls of active or inactive are those of the source. No cut-off for these calls is given here.
Assays:
[1] = target: T1, 5-hydroxytryptamine receptor 6 (Homo sapiens, UniProt P50406); test: Antagonist activity at human recombinant 5HT6 receptor expressed in HEK293 cells assessed as inhibition of serotonin-induced cAMP production after 2 hrs; format: functional, cell-based
How it was run: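 Tetracycline-induced (1 ug/mL, day before) T-Rex HEK cells expressing 5-HT6R, EDTA-harvested, in HBSS/5 mM HEPES pH 7.4/0.05% BSA with IBMX; ~4000 cells/well. Compound premixed with serotonin (final 10 nM, 0.32% DMSO), 2 h; cAMP by LANCE kit. Duplicates; 4-parameter IC50; Ki = IC50/(1+[Ag]/EC50), serotonin EC50 measured on same plates.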

[2] = target: T1, 5-hydroxytryptamine receptor 6; test: Displacement of [3H]lysergic acid diethylamide from human recombinant 5HT6 receptor
[3] = species: Homo sapiens; test: Ratio of Ki for human recombinant 5HT6 receptor to Ki for human recombinant 5HT2B receptor
[4] = system: HEK293; test: Ratio of IC50 for human recombinant 5HT6 receptor expressed in human HEK293 cells to IC50 for human recombinant 5HT2B receptor expressed in human HEK293 cells; format: cell-based
How it was run: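 5-HT6 arm: tetracycline-induced (1 ug/mL, day before) T-Rex 5-HT6R-HEK cells, ~4000 cells/well in HBSS/5 mM HEPES pH 7.4/0.05% BSA, 500 µM IBMX final; compound with 10 nM serotonin, 2 h; cAMP by LANCE TR-FRET. 5-HT2B arm: Fura-2-loaded 5-HT2BR-HEK cells in cuvette, 340/380 nm excitation, 510 nm emission, response to 5 µM α-methylserotonin. IC50 from 4-parameter fits, duplicates.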

[5] = target: Voltage-gated inwardly rectifying potassium channel KCNH2 (Homo sapiens, UniProt Q12809); test: Antagonist activity at human ERG by patch clamp method; format: functional
[6] = target: 5-hydroxytryptamine receptor 1A (Homo sapiens) (UniProt P08908); test: Binding affinity to 5HT1A receptor at 10 uM by radioligand binding assay
Chain of 5-hydroxytryptamine receptor 1A (Homo sapiens) (P08908 whole entry): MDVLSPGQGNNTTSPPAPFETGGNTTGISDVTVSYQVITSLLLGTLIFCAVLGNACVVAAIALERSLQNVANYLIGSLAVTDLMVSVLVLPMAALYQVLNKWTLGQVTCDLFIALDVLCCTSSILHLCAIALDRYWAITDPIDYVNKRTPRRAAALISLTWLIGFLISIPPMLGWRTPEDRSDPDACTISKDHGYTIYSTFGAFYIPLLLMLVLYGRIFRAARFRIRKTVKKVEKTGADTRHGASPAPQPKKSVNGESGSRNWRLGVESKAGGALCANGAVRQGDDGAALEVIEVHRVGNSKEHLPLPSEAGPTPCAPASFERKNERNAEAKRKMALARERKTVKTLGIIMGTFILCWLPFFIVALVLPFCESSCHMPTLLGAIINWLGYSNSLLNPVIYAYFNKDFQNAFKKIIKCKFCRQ
How it was run: (§1)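 Outsourced competitive radioligand displacement against target-specific labelled ligands, using the contractor's own protocol for each target. Single test concentration; duplicates, mean ± SD.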

[7] = target: 5-hydroxytryptamine receptor 1B (Homo sapiens) (UniProt P28222); test: Binding affinity to 5HT1B receptor at 10 uM by radioligand binding assay; how it was run: as §1
[8] = target: 5-hydroxytryptamine receptor 2C (Homo sapiens) (UniProt P28335); test: Binding affinity to 5HT2C receptor at 10 uM by radioligand binding assay; how it was run: as §1
[9] = target: 5-hydroxytryptamine receptor 3A (Homo sapiens) (UniProt P46098); test: Binding affinity to 5HT3 receptor at 10 uM by radioligand binding assay; how it was run: as §1
[10] = target: Alpha-1A adrenergic receptor (Homo sapiens) (UniProt P35348); test: Binding affinity to Adrenergic alpha1A receptor at 10 uM by radioligand binding assay; how it was run: as §1
[11] = target: Alpha-1B adrenergic receptor (Homo sapiens) (UniProt P35368); test: Binding affinity to Adrenergic Alpha-1B receptor at 10 uM by radioligand binding assay; how it was run: as §1
[12] = target: Alpha-1D adrenergic receptor (Homo sapiens) (UniProt P25100); test: Binding affinity to Adrenergic Alpha-1D receptor at 10 uM by radioligand binding assay; how it was run: as §1
[13] = Binding affinity to sigma2 receptor at 10 uM by radioligand binding assay
How it was run: (§2)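 Panel screen of 56 targets (GPCRs, ion channels, transporters) run by a contract lab under its own protocols; each target scored by competition of a single 10 µM compound concentration with its target-specific radioligand, given as percent displacement; duplicates, mean ± SD.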

[14] = target: Adenosine receptor A1 (Homo sapiens) (UniProt P30542); test: Binding affinity to Adenosinergic A1 receptor at 10 uM by radioligand binding assay; how it was run: as §1
[15] = target: Adenosine receptor A2a (Homo sapiens) (UniProt P29274); test: Binding affinity to Adenosinergic A2A receptor at 10 uM by radioligand binding assay; how it was run: as §1
[16] = target: Muscarinic acetylcholine receptor M1 (Homo sapiens) (UniProt P11229); test: Binding affinity to Muscarinic M1 receptor at 10 uM by radioligand binding assay; how it was run: as §1
[17] = target: Muscarinic acetylcholine receptor M2 (Homo sapiens) (UniProt P08172); test: Binding affinity to Muscarinic M2 receptor at 10 uM by radioligand binding assay; how it was run: as §1
[18] = target: Muscarinic acetylcholine receptor M3 (Homo sapiens) (UniProt P20309); test: Binding affinity to Muscarinic M3 receptor at 10 uM by radioligand binding assay; how it was run: as §1
[19] = target: Substance-P receptor (Homo sapiens) (UniProt P25103); test: Binding affinity to tachykinin NK1 receptor at 10 uM by radioligand binding assay; how it was run: as §2
[20] = target: Neuropeptide Y receptor type 1 (Homo sapiens) (UniProt P25929); test: Binding affinity to Neuropeptide Y Y1 receptor at 10 uM by radioligand binding assay; how it was run: as §1
[21] = target: Neuropeptide Y receptor type 2 (Homo sapiens) (UniProt P49146); test: Binding affinity to Neuropeptide Y Y2 receptor at 10 uM by radioligand binding assay; how it was run: as §1
[22] = Binding affinity to Nicotinic receptor at 10 uM by radioligand binding assay; how it was run: as §1
[23] = target: Sodium-dependent noradrenaline transporter (Homo sapiens) (UniProt P23975); test: Binding affinity to norepinephrine transporter at 10 uM by radioligand binding assay; how it was run: as §2
[24] = target: Sodium-dependent dopamine transporter (Homo sapiens) (UniProt Q01959); test: Binding affinity to Dopamine transporter at 10 uM by radioligand binding assay; how it was run: as §1
[25] = Binding affinity to GABA transporter at 10 uM by radioligand binding assay; how it was run: as §1
[26] = target: Sodium-dependent serotonin transporter (Homo sapiens) (UniProt P31645); test: Binding affinity to Serotonin transporter at 10 uM by radioligand binding assay; how it was run: as §2
[27] = target: Sodium- and chloride-dependent glycine transporter 2 (Homo sapiens) (UniProt Q9Y345); test: Binding affinity to Glycine transporter at 10 uM by radioligand binding assay; how it was run: as §1
[28] = target: Alpha-2A adrenergic receptor (Homo sapiens) (UniProt P08913); test: Binding affinity to Adrenergic alpha2A receptor at 10 uM by radioligand binding assay; how it was run: as §1
[29] = target: D(1A) dopamine receptor (Homo sapiens) (UniProt P21728); test: Binding affinity to Dopaminergic D1 receptor at 10 uM by radioligand binding assay; how it was run: as §1
Chain of D(1A) dopamine receptor (Homo sapiens) (P21728 whole entry): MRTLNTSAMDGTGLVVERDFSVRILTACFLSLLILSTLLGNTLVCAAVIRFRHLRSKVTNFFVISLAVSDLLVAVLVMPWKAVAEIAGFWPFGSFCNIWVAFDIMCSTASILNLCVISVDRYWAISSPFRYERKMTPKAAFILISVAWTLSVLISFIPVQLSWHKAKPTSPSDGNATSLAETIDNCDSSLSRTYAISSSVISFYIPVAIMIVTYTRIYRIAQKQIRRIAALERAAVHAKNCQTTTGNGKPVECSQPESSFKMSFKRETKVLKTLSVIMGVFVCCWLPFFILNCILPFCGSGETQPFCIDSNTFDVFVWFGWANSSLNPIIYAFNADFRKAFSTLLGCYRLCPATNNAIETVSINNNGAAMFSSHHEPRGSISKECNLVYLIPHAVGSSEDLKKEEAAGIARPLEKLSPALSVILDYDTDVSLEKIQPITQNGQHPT

[30] = target: D(2) dopamine receptor (Homo sapiens) (UniProt P14416); test: Binding affinity to Dopaminergic D2L receptor at 10 uM by radioligand binding assay; how it was run: as §1
Chain of D(2) dopamine receptor (Homo sapiens) (P14416 whole entry): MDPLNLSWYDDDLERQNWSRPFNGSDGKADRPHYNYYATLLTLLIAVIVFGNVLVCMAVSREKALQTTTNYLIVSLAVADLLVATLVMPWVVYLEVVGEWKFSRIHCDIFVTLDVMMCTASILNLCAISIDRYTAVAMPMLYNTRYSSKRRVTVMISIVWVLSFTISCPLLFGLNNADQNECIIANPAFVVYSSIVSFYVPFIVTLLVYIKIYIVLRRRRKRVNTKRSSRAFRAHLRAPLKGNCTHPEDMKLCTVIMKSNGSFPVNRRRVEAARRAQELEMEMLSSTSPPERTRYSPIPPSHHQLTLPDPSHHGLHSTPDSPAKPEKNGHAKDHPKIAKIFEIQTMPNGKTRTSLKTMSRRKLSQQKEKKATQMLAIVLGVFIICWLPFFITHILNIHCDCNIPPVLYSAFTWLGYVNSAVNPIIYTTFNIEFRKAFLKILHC

[31] = target: D(3) dopamine receptor (Homo sapiens) (UniProt P35462); test: Binding affinity to Dopaminergic D3 receptor at 10 uM by radioligand binding assay; how it was run: as §1
Chain of D(3) dopamine receptor (Homo sapiens) (P35462 whole entry): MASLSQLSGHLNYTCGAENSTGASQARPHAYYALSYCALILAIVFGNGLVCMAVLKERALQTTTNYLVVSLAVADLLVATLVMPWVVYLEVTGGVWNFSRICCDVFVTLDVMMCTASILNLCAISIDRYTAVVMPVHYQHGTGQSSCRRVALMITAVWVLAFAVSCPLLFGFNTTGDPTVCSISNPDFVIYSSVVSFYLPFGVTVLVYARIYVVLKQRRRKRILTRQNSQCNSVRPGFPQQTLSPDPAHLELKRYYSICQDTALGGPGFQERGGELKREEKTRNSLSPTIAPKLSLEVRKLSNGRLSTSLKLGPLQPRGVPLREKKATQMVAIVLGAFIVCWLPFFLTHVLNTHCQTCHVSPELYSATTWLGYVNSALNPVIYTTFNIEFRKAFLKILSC

[32] = Binding affinity to Dopaminergic D4.2 receptor at 10 uM by radioligand binding assay; how it was run: as §1
[33] = target: D(4) dopamine receptor (Homo sapiens) (UniProt P21917); test: Binding affinity to Dopaminergic D4.4 receptor at 10 uM by radioligand binding assay; how it was run: as §1
Chain of D(4) dopamine receptor (Homo sapiens) (P21917 whole entry): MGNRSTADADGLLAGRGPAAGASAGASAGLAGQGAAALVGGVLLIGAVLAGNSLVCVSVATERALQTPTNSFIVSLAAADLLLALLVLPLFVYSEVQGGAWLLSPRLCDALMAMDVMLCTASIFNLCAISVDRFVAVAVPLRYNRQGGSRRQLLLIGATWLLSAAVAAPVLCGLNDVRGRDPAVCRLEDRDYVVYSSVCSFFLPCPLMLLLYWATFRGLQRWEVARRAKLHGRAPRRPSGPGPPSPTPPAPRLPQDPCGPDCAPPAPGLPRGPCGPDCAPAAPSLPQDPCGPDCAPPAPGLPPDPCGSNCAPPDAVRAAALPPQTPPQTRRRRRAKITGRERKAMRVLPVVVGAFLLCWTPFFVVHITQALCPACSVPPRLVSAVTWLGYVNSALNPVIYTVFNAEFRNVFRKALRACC

[34] = Binding affinity to Dopaminergic D4.7 receptor at 10 uM by radioligand binding assay; how it was run: as §1
[35] = target: Histamine H1 receptor (Homo sapiens) (UniProt P35367); test: Binding affinity to Histaminergic H1 receptor at 10 uM by radioligand binding assay; how it was run: as §1
[36] = target: Histamine H2 receptor (Homo sapiens) (UniProt P25021); test: Binding affinity to Histaminergic H2 receptor at 10 uM by radioligand binding assay; how it was run: as §1
[37] = target: Histamine H3 receptor (Homo sapiens) (UniProt Q9Y5N1); test: Binding affinity to Histaminergic H3 receptor at 10 uM by radioligand binding assay; how it was run: as §1
[38] = Binding affinity to imidazoline I2 receptor at 10 uM by radioligand binding assay; how it was run: as §2
[39] = target: Sigma non-opioid intracellular receptor 1 (Homo sapiens) (UniProt Q99720); test: Binding affinity to sigma 1 receptor at 10 uM by radioligand binding assay; how it was run: as §2
Chain of Sigma non-opioid intracellular receptor 1 (Homo sapiens) (Q99720 whole entry): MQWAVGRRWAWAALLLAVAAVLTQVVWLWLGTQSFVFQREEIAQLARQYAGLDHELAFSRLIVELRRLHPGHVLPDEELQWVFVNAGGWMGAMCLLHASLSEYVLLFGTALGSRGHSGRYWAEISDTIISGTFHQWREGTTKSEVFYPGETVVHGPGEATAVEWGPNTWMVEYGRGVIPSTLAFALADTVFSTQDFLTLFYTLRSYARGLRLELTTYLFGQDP

[40] = Binding affinity to L-type calcium channel bezothiazepine binding site at 10 uM by radioligand binding assay; how it was run: as §1
[41] = Binding affinity to L-type calcium channel dihydropyridine binding site at 10 uM by radioligand binding assay; how it was run: as §1
[42] = Binding affinity to N-type calcium channel at 10 uM by radioligand binding assay; how it was run: as §1
[43] = Binding affinity to Potassium channel at 10 uM by radioligand binding assay; how it was run: as §2
[44] = Binding affinity to Sodium channel at 10 uM by radioligand binding assay; how it was run: as §2
[45] = target: Death-associated protein kinase 1 (Homo sapiens) (UniProt P53355); test: Binding affinity to DAPK1 at 10 uM by radioligand binding assay; how it was run: as §1
Chain of Death-associated protein kinase 1 (Homo sapiens) (P53355 whole entry, looked up): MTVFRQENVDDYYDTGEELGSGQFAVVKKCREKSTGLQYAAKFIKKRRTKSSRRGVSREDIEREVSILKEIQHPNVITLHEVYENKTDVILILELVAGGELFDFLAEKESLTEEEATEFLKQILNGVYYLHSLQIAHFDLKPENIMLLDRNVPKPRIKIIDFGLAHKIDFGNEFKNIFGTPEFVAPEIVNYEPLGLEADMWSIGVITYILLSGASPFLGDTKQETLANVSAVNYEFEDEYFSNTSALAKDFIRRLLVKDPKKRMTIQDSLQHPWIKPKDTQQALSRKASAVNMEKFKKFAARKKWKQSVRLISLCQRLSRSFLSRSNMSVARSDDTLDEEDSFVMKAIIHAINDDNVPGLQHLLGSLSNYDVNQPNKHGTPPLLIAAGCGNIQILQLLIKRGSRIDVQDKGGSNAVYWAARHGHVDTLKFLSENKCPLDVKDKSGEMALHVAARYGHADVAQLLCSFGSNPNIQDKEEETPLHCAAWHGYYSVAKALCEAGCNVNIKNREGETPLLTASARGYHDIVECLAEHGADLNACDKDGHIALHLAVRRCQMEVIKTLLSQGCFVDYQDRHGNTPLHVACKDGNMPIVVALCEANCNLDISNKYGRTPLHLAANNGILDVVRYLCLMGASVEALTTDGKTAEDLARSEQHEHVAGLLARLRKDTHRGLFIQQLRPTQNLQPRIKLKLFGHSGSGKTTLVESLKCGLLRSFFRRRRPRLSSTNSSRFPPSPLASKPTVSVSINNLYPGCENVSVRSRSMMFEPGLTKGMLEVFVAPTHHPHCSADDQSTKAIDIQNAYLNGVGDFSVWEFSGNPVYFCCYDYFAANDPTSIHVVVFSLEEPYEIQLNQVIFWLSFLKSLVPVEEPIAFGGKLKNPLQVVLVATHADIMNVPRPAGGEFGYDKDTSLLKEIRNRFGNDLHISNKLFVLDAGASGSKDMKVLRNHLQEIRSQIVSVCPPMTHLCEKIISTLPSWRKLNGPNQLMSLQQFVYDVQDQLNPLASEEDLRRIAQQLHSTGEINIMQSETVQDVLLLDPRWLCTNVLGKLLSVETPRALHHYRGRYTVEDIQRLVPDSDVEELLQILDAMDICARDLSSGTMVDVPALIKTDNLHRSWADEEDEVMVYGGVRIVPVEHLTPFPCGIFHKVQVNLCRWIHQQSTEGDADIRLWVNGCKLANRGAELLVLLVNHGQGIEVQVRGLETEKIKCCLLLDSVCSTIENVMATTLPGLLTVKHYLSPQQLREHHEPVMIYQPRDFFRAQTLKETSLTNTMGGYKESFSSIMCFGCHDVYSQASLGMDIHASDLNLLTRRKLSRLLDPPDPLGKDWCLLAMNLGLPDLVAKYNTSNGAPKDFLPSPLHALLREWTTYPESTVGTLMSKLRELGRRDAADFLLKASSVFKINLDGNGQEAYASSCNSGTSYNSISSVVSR

[46] = target: Death-associated protein kinase 2 (Homo sapiens) (UniProt Q9UIK4); test: Binding affinity to DAPK2 at 10 uM by radioligand binding assay; how it was run: as §1
[47] = target: Death-associated protein kinase 3 (Homo sapiens) (UniProt O43293); test: Binding affinity to DAPK3 at 10 uM by radioligand binding assay; how it was run: as §1
[48] = target: Mitogen-activated protein kinase 8 (Homo sapiens) (UniProt P45983); test: Binding affinity to MAPK8 at 10 uM by radioligand binding assay; how it was run: as §1
Chain of Mitogen-activated protein kinase 8 (Homo sapiens) (P45983 whole entry): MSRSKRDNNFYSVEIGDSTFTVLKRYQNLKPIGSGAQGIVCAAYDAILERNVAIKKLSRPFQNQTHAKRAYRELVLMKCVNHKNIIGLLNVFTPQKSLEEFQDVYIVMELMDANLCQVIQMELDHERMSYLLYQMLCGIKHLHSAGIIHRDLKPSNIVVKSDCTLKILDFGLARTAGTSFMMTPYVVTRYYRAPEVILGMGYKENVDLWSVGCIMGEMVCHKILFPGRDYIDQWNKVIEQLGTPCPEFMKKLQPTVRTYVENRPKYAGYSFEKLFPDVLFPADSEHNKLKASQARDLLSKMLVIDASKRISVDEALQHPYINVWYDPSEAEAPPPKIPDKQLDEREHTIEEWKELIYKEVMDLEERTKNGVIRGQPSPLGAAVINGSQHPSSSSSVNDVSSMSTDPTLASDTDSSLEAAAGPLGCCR

[49] = target: Mitogen-activated protein kinase 10 (Homo sapiens) (UniProt P53779); test: Binding affinity to MAPK10 at 10 uM by radioligand binding assay; how it was run: as §1
[50] = Binding affinity to AMPA receptor at 10 uM by radioligand binding assay; how it was run: as §1
[51] = Binding affinity to Kainate receptor at 10 uM by radioligand binding assay; how it was run: as §1
[52] = Binding affinity to NMDA receptor glycine binding site at 10 uM by radioligand binding assay; how it was run: as §1
[53] = Binding affinity to NMDA receptor phencyclidine binding site at 10 uM by radioligand binding assay; how it was run: as §1
[54] = Binding affinity to GABAB receptor at 10 uM by radioligand binding assay; how it was run: as §1
[55] = Binding affinity to GABAA receptor flunitrazepam binding site at 10 uM by radioligand binding assay; how it was run: as §1
[56] = Binding affinity to GABAA receptor Ro-15-1788 binding site at 10 uM by radioligand binding assay; how it was run: as §1
[57] = target: D(2) dopamine receptor (Homo sapiens) (UniProt P14416); test: Binding affinity to Dopaminergic D2S receptor at 10 uM by radioligand binding assay; how it was run: as §1
[58] = target: Cyclin-dependent kinase 5 (Homo sapiens) (UniProt Q00535); test: Binding affinity to CDK5 at 10 uM by radioligand binding assay; how it was run: as §1
Chain of Cyclin-dependent kinase 5 (Homo sapiens) (Q00535 whole entry, looked up): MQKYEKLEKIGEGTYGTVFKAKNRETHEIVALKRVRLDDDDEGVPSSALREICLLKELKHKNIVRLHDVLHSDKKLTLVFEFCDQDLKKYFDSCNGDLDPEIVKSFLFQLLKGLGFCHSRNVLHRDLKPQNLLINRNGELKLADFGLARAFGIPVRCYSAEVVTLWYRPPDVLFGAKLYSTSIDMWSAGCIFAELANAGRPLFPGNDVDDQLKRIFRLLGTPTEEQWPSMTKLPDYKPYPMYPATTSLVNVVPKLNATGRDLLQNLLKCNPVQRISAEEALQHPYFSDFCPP

T1 sequence (P50406 whole entry): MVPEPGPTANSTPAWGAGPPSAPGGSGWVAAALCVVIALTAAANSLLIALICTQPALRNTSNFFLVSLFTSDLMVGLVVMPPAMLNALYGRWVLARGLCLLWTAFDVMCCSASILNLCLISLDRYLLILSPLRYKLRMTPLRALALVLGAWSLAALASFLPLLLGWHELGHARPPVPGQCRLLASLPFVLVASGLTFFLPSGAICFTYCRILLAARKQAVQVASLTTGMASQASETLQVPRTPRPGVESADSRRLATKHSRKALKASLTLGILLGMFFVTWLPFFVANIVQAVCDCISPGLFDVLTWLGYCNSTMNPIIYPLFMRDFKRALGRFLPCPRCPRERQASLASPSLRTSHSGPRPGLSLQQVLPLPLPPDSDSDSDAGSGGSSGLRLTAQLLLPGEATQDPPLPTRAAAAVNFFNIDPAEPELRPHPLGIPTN

## CCSc1nn2c(C)cc(C)nc2c1S(=O)(=O)c1ccccc1
[1]
  Ki: 1.91 nM

## CNc1nn2c(C)cc(C)nc2c1S(=O)(=O)c1ccccc1
[2]
  Ki: 0.2 nM
[3]
  Ratio: 5000
[4]
  Ratio: 1000
[5]
  IC50: > 30000 nM
[6]
  Activity: inactive
[7]
  Activity: inactive
[8]
  Activity: inactive
[9]
  Activity: inactive
[10]
  Activity: inactive
[11]
  Activity: inactive
[12]
  Activity: inactive
[13]
  Activity: inactive
[14]
  Activity: inactive
[15]
  Activity: inactive
[16]
  Activity: inactive
[17]
  Activity: inactive
[18]
  Activity: inactive
[19]
  Activity: inactive
[20]
  Activity: inactive
[21]
  Activity: inactive
[22]
  Activity: inactive
[23]
  Activity: inactive
[24]
  Activity: inactive
[25]
  Activity: inactive
[26]
  Activity: inactive
[27]
  Activity: inactive
[28]
  Activity: inactive
[29]
  Activity: inactive
[30]
  Activity: inactive
[31]
  Activity: inactive
[32]
  Activity: inactive
[33]
  Activity: inactive
[34]
  Activity: inactive
[35]
  Activity: inactive
[36]
  Activity: inactive
[37]
  Activity: inactive
[38]
  Activity: inactive
[39]
  Activity: inactive
[40]
  Activity: inactive
[41]
  Activity: inactive
[42]
  Activity: inactive
[43]
  Activity: inactive
[44]
  Activity: inactive
[45]
  Activity: inactive
[46]
  Activity: inactive
[47]
  Activity: inactive
[48]
  Activity: inactive
[49]
  Activity: inactive
[50]
  Activity: inactive
[51]
  Activity: inactive
[52]
  Activity: inactive
[53]
  Activity: inactive
[54]
  Activity: inactive
[55]
  Activity: inactive
[56]
  Activity: inactive
[57]
  Activity: inactive
[58]
  Activity: inactive

## Cc1cc(C)n2nc(NCCN(C)C)c(S(=O)(=O)c3ccccc3)c2n1
[1]
  Ki: 2600 nM

## Cc1cc(C)n2ncc(S(=O)(=O)c3ccccc3)c2n1
[1]
  Ki: 561 nM

## CSc1nn2c(C)cc(C)nc2c1S(=O)(=O)c1ccccc1
[2]
  Ki: 2 nM

## Cc1cc(C)n2nc(C)c(S(=O)(=O)c3ccccc3)c2n1
[1]
  Ki: 88.8 nM

## Cc1cc(C)n2nc(N(C)CCN(C)C)c(S(=O)(=O)c3ccccc3)c2n1
[1]
  Ki: 489 nM

## Cc1cc(C)n2nc(NCCCN(C)C)c(S(=O)(=O)c3ccccc3)c2n1
[1]
  Ki: 764 nM

## Cc1cc(C)n2nc(OCCN(C)C)c(S(=O)(=O)c3ccccc3)c2n1
[1]
  Ki: 2200 nM

## Cc1cc(C)n2nc(N3CCNCC3)c(S(=O)(=O)c3ccccc3)c2n1
[1]
  Ki: 1380 nM

## Cc1cc(C)n2nc(OCCO)c(S(=O)(=O)c3ccccc3)c2n1
[1]
  Ki: 283 nM
[2]
  Ki: 22.2 nM

## Cc1cc(C)n2nc([S+](C)[O-])c(S(=O)(=O)c3ccccc3)c2n1 (stereo not given)
[1]
  Ki: 2960 nM

## Cc1cc(C)n2nc(N(C)C)c(S(=O)(=O)c3ccccc3)c2n1
[1]
  Ki: 14.5 nM

— ChEMBL document CHEMBL1759918, “2-Substituted 5,6-dimethyl-3-phenylsulfonyl-pyrazolo[1,5-a]pyrimidines: new series of highly potent and specific serotonin 5-HT6 receptor antagonists” (Eur J Med Chem, 2011)
